# Results reported in paper PMC5784828 (Biochemical and biophysical research communications, 2018).
# System: MDA-MB-231 cells
# Assay: Scratch cell migration assay
# Format: cell-based
# Conditions: 1 μM, MDA-MB-231, 18 hr
# Procedure, shortened: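 MDA-MB-231 cells were grown at 37°C, 5% CO2, in high-glucose DMEM with 10% FBS, L-glutamine, penicillin/streptomycin and 15 mM HEPES. A scratch was made in a confluent monolayer, then test compound or 1% DMSO (solvent control) was added in normal growth medium. The same scratch area was photographed at 0 and 18–24 hr. Duplicate or single wells; four independent experiments; images representative.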
structure (smiles),measurement,value
CN(C)Cc1cccc(N/C(=C2\C(=O)Nc3cc(C(N)=O)ccc32)c2ccccc2)c1 [BIX02188],Effect on scratch healing (cell migration),showed inhibition of scratch healing
